For assay [1], the target named is Cannabinoid receptor 1 (Homo sapiens) (UniProt P21554). Put plainly: Positive allosteric modulation of CB1 receptor (unknown origin) expressed in HEK293 cell membranes assessed as stimulation of [3H]CP55,940 binding after 60 mins by liquid scintillation counting analysis. In short, it runs like this: (§1)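 Nonspecific binding was taken with 1 μM unlabeled CP55,940. Samples were filtered on GF/C and counted by scintillation. Runs were in duplicate, ≥3 experiments. α and KB came from nonlinear regression to the allosteric ternary complex model, with [A] and KA fixed.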

The target is the same in assay [2]. Put plainly: Antagonist activity CB1 receptor (unknown origin) expressed in HEK293 cell membranes assessed as inhibition of CP55,940-induced [35S]GTPgammaS binding at 10 uM after 60 mins by liquid scintillation counting analysis relative to control. Type of assay: functional. In a few lines: (§2)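 Wild-type CB1 HEK293 membranes (7.5 μg) were incubated 60 min at 30 °C in 50 mM Tris-HCl pH 7.4, 3 mM MgCl2, 0.2 mM EGTA, 100 mM NaCl, 0.1% BSA, 10 μM GDP and 0.1 nM [35S]GTPγS. CP55,940 was given at ≥9 concentrations (100 pM–100 μM), with or without modulator. Nonspecific binding was taken with 10 μM GTPγS. Samples were filtered and counted by scintillation. Runs were in duplicate, ≥3 experiments.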
Background: GTPγS resists hydrolysis and so accumulates on activated G proteins.

Assay [3] has the same target. As to the kind of experiment: Antagonist activity CB1 receptor (unknown origin) expressed in HEK293 cell membranes assessed as inhibition of CP55,940-induced [35S]GTPgammaS binding at 3.2 uM after 60 mins by liquid scintillation counting analysis relative to control. Type of assay: functional. In short, it runs like this: as §2
The target is the same in assay [4]. As to the kind of experiment: Antagonist activity CB1 receptor (unknown origin) expressed in HEK293 cell membranes assessed as inhibition of CP55,940-induced [35S]GTPgammaS binding after 60 mins by liquid scintillation counting analysis. Type of assay: functional. In short, it runs like this:
as §2

Assay [5] has the same target. As to the kind of experiment: Antagonist activity CB1 receptor (unknown origin) expressed in HEK293 cell membranes assessed as inhibition of [35S]GTPgammaS binding at 10 uM after 60 mins by liquid scintillation counting analysis. Type of assay: functional. In short, it runs like this:
(§3)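 Basal [35S]GTPγS binding was measured with no orthosteric agonist on wild-type CB1 HEK293 membranes (7.5 μg), 60 min at 30 °C. Buffer was Tris pH 7.4 with MgCl2, EGTA, NaCl and BSA, plus 5 μM GDP and 0.1 nM [35S]GTPγS, and modulator added. Nonspecific binding was taken with 10 μM GTPγS. Mock-transfected membranes gave the non-CB1 binding. Samples were filtered and counted by scintillation. Runs were in duplicate, ≥3 experiments; one-way ANOVA with Bonferroni test was applied.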

The target is the same in assay [6]. As to the kind of experiment: Antagonist activity CB1 receptor (unknown origin) expressed in HEK293 cell membranes assessed as inhibition of [35S]GTPgammaS binding after 60 mins by liquid scintillation counting analysis. Type of assay: functional. In a few lines: as §3
Assay [7] shares this target. As to the kind of experiment: Antagonist activity CB1 receptor (unknown origin) expressed in HEK293 cell membranes assessed as inhibition of CP55,940-induced [35S]GTPgammaS binding at 0.1 uM after 60 mins by liquid scintillation counting analysis (reference value: […] +/- […] fmol/mg). Type of assay: functional.
Assay [8] has the same target. As to the kind of experiment: Antagonist activity CB1 receptor (unknown origin) expressed in HEK293 cell membranes assessed as inhibition of CP55,940-induced [35S]GTPgammaS binding at 1 uM after 60 mins by liquid scintillation counting analysis relative to control. Type of assay: functional. In a few lines: as §2
The target is the same in assay [9]. As to the kind of experiment: Allosteric modulation of CB1 receptor (unknown origin) expressed in HEK293 cell membranes assessed as stimulation of [3H]CP55,940 binding up to 32 uM after 60 mins by liquid scintillation counting analysis. In short, it runs like this: as §1

The source made the active and inactive calls. The rule behind the calls is not given here.

Cannabinoid receptor 1 (Homo sapiens), sequence (P21554 whole entry): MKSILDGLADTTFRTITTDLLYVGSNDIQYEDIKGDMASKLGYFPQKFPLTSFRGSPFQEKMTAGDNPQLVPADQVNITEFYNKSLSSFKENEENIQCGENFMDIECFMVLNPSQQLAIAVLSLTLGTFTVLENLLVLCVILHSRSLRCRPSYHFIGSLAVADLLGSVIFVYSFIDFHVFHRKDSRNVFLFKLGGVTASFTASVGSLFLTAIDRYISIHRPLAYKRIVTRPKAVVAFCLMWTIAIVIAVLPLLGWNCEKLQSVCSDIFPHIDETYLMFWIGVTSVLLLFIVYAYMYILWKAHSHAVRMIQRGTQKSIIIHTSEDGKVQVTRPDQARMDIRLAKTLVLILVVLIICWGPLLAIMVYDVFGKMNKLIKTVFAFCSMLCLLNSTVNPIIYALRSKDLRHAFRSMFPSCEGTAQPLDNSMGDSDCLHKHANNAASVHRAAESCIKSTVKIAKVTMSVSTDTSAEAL

For the compound `CCc1c(C(=O)NCCc2ccc(N3CCCCC3)cc2)[nH]c2ccc(Cl)cc12`, the Kb in [1] is 217 nM.

Take `CCc1c(C(=O)NCCc2ccc(N3CCCCC3)cc2)oc2ccc(Cl)cc12`: the inhibition result in assay [2] is “Active”. Moreover, the Emax in [3] turned out to be 59.5 fmol/mg. Moreover, in assay [4], the inhibition entry was “Dose-dependent effect”. Further, in assay [1], the Kb was 2590 nM.

As for `CCCCCCCc1c(C(=O)NCCc2ccc(N3CCCCC3)cc2)[nH]c2ccc(Cl)cc12`, the Kb in assay [1] was 651 nM.

With `CCCCCc1c(C(=O)NCCc2ccc(N(C)C)cc2)[nH]c2ccc(Cl)cc12`, the inhibition result in assay [5] was “Active”. Also, the inhibition result in assay [6] and in assay [4] was “Dose-dependent effect” in each case. In addition, the Emax in assay [7] turned out to be 53.4 fmol/mg; in assay [8], 36 fmol/mg. Moreover, the Kb in [1] was 167 nM.

Regarding `O=C(NCCc1ccc(N2CCCCC2)cc1)c1[nH]c2ccc(Cl)cc2c1Cc1ccccc1`, in [1], the Kb came to 1070 nM.

As for `CCCCCc1c(C(=O)NCc2ccc(N3CCCCC3)cc2)[nH]c2ccc(Cl)cc12`, the outcome in [9] was inactive.

As for `CCCCCCCCCc1c(C(=O)NCCc2ccc(N3CCCCC3)cc2)[nH]c2ccc(Cl)cc12`, the inhibition result in assay [2] was “Active”. In addition, the Emax in assay [3] was found to be 61.4 fmol/mg. Also, the inhibition result in assay [4] was “Dose-dependent effect”. Further, in [1], the Kb was determined as 260 nM.

Consider `O=C(NCCc1ccc(N2CCCCC2)cc1)c1[nH]c2ccc(Cl)cc2c1-c1ccccc1`, for which, in assay [9], the outcome was inactive.

On to `CCc1c(C(=O)NCCc2ccc(N(C)C)cc2)[nH]c2ccc(Cl)cc12`, for which the Kb in assay [1] came out at 207 nM.

Regarding `O=C(NCCc1ccc(N2CCCCC2)cc1)c1cc2cc(Cl)ccc2o1`, the outcome in [9] was inactive.

Turning to `CCCCCc1c(C(=O)NC(CO)Cc2ccc(N(C)C)cc2)[nH]c2ccc(Cl)cc12` (stereo not given), the Kb in assay [1] turned out to be 1020 nM.

For the compound `CCc1c(C(=O)NCCc2ccc(N(C)C)cc2)oc2ccc(Cl)cc12`, the Kb in assay [1] was 627 nM.

For `O=C(NCCc1ccc(N2CCCCC2)cc1)c1[nH]c2ccc(Cl)cc2c1CC1CCCCC1`, the Kb in [1] is 2410 nM.

Turning to `CN(C)c1ccc(CCNC(=O)c2cc3cc(Cl)ccc3o2)cc1`, the outcome in assay [9] was inactive.

Take `CCCCCc1c(C(=O)NCCc2ccc(N3CCOCC3)cc2)[nH]c2ccc(Cl)cc12`: the inhibition result in assay [2] was “Active”. The Emax in assay [3] amounted to 58.2 fmol/mg. The inhibition result in assay [4] was “Dose-dependent effect”. For the same compound, in [1], the Kb came out at 508 nM.

On to `CCCCCc1c(C(=O)NCCc2ccc(Oc3ccccc3)cc2)[nH]c2ccc(Cl)cc12`, for which the Kb in assay [1] came out at 2340 nM.

These data come from ChEMBL document CHEMBL2429762, “Structure-activity relationship study of indole-2-carboxamides identifies a potent allosteric modulator for the cannabinoid receptor 1 (CB1)” (J Med Chem, 2013).
